Measured values reported in ChEMBL document CHEMBL3351542, “Nonpeptide small molecule agonist and antagonist original leads for neuropeptide FF1 and FF2 receptors” (J Med Chem, 2014).
Activity calls are given as the source filed them. No cut-off for these calls is given here. Square brackets hold non-standard residues; d marks the D form. Peptide text beside a SMILES is read from it. NMeF = CN[C@@H](Cc1ccccc1)C(=O)O

Experiments:
[1] = molecular target: T1, Neuropeptide FF receptor 1 (Homo sapiens, UniProt Q9GZQ6); test: Displacement of [3H]NPVF from human NPFF1 receptor expressed in CHO cells after 1 hr by liquid scintillation counting analysis; assay type: cell-based
T1 sequence (Q9GZQ6 whole entry): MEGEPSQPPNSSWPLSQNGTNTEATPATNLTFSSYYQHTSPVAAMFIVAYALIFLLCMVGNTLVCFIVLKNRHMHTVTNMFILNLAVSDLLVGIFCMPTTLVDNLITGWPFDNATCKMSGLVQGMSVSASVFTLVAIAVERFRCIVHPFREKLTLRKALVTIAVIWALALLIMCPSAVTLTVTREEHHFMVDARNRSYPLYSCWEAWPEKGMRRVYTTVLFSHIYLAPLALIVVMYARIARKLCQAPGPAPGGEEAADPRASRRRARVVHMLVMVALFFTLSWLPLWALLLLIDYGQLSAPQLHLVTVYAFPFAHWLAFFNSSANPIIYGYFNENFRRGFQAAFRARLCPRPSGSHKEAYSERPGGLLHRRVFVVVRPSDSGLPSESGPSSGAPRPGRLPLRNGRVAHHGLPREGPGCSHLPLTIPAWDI

[2] = molecular target: T2, Neuropeptide FF receptor 2 (Homo sapiens, UniProt Q9Y5X5); test: Displacement of [3H]EYF from human NPFF2 receptor expressed in CHO cells after 1 hr by liquid scintillation counting analysis; assay type: cell-based
T2 sequence (Q9Y5X5 whole entry): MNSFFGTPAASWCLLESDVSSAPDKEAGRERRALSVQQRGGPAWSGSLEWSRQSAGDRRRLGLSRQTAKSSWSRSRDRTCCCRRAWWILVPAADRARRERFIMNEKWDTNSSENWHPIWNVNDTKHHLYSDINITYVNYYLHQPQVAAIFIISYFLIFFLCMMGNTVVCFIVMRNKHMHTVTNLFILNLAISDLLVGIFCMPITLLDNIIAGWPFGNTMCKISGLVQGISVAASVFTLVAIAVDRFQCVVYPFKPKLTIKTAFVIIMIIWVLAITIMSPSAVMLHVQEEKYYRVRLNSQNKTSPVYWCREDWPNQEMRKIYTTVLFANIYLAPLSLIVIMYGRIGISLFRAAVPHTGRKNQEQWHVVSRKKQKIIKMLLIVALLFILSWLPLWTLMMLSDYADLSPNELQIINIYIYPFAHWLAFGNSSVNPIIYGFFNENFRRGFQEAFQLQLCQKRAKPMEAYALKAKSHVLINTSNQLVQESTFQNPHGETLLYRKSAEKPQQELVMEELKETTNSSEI

Homo sapiens [3] = species: Homo sapiens; test: Selectivity ratio of Ki for human NPFF2 receptor to Ki for human NPFF1 receptor
Homo sapiens [4] = species: Homo sapiens; test: Selectivity for human NPFF2 receptor over human NPFF1 receptor
[5] = molecular target: T1, Neuropeptide FF receptor 1; test: Displacement of [125I]YVP from human NPFF1 receptor expressed in CHO cells after 1 hr by liquid scintillation counting analysis; assay type: cell-based
Procedure, shortened: (§1)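 Competition binding on CHO membranes stably expressing hNPFF1-R ([125I]YVP) or hNPFF2-R ([125I]EYF). Ki reported as mean ± SEM of two to four experiments in duplicate.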

[6] = molecular target: T2, Neuropeptide FF receptor 2; test: Displacement of [125I]EYF from human NPFF2 receptor expressed in CHO cells after 1 hr by liquid scintillation counting analysis; assay type: cell-based; procedure, shortened: as §1
[7] = molecular target: T1, Neuropeptide FF receptor 1; test: Agonist activity at human NPFF1 receptor expressed in CHO cells at 10 uM after 60 mins by [35S-GTPgammaS] binding assay relative to control; assay type: functional, cell-based
Procedure, shortened: (§2)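 CHO cell membranes stably expressing hNPFF1-R (1.5 μg protein) or hNPFF2-R (0.7 μg). 60 min at 30 °C in 20 mM HEPES pH 7.4, 20 mM NaCl, 3 mM MgCl2, 0.1% BSA, saponin, GDP 0.1 μM (NPFF1) or 1 μM (NPFF2), 0.066 nM [35S]GTPγS; filtration, scintillation counting. Compound at 10 μM; % stimulation over basal, compared with 1DMe 10 μM. Two–four experiments in duplicate.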

[8] = molecular target: T2, Neuropeptide FF receptor 2; test: Agonist activity at human NPFF2 receptor expressed in CHO cells at 10 uM after 60 mins by [35S-GTPgammaS] binding assay relative to control; assay type: functional, cell-based; procedure, shortened: as §2
Homo sapiens [9] = species: Homo sapiens; test: Selectivity ratio of Ki for human NPFF1 receptor to Ki for human NPFF2 receptor
[10] = molecular target: T1, Neuropeptide FF receptor 1; test: Agonist activity at human NPFF1 receptor expressed in CHO cells assessed as inhibition of forskolin-induced intracellular cAMP accumulation by liquid scintillation counting analysis; assay type: functional, cell-based
Procedure, shortened: (§3)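 Stably transfected CHO cells (200000) seeded overnight, labelled 1 h at 37 °C with [3H]adenine plus 0.1 μM adenine, rinsed in HEPES-Krebs-Ringer pH 7.4. Compound alone added with forskolin (20 μM in the added solution), IBMX and Ro-20 1724; 10 min at 37 °C, stopped with HCl. [3H]cAMP isolated on acid alumina columns, scintillation counted. Duplicates, two to four experiments.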

[11] = molecular target: T1, Neuropeptide FF receptor 1; test: Antagonist activity at human NPFF1 receptor expressed in CHO cells assessed as reversal of NPVF-induced inhibition of intracellular cAMP accumulation after 10 mins by liquid scintillation counting analysis relative to control; assay type: functional, cell-based
[12] = molecular target: T2, Neuropeptide FF receptor 2; test: Antagonist activity at human NPFF2 receptor expressed in CHO cells assessed as reversal of 1DMe-induced inhibition of intracellular cAMP accumulation after 10 mins by liquid scintillation counting analysis relative to control; assay type: functional, cell-based
[13] = molecular target: T2, Neuropeptide FF receptor 2; test: Antagonist activity at human NPFF2 receptor expressed in CHO cells assessed as reversal of 1DMe-induced inhibition of intracellular cAMP accumulation at 10 to 30 uM after 10 mins by liquid scintillation counting analysis relative to control; assay type: functional, cell-based
[14] = molecular target: T2, Neuropeptide FF receptor 2; test: Antagonist activity at human NPFF2 receptor expressed in CHO cells assessed as inhibition of forskolin-induced intracellular cAMP accumulation at 10 to 30 uM after 10 mins by liquid scintillation counting analysis relative to control; assay type: functional, cell-based
Procedure, shortened: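 At hNPFF2 CHO cells, compound alone tested at 10 and 30 μM in the forskolin-stimulated [3H]cAMP accumulation assay (10 min, 37 °C, IBMX and Ro-20 1724 present, alumina column isolation). Read-out is % inhibition of cAMP accumulation.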

[15] = molecular target: T1, Neuropeptide FF receptor 1; test: Agonist activity at human NPFF1 receptor expressed in CHO cells assessed as inhibition of forskolin-induced intracellular cAMP accumulation up to 1 uM by liquid scintillation counting analysis; assay type: functional, cell-based; procedure, shortened: as §3
[16] = molecular target: T1, Neuropeptide FF receptor 1; test: Partial agonist activity at human NPFF1 receptor expressed in CHO cells assessed as inhibition of forskolin-induced intracellular cAMP accumulation at >1 uM by liquid scintillation counting analysis; assay type: functional, cell-based; procedure, shortened: as §3
[17] = molecular target: T2, Neuropeptide FF receptor 2; test: Agonist activity at human NPFF2 receptor expressed in CHO cells assessed as inhibition of forskolin-induced intracellular cAMP accumulation up to 1 uM by liquid scintillation counting analysis; assay type: functional, cell-based; procedure, shortened: as §3
[18] = molecular target: T2, Neuropeptide FF receptor 2; test: Partial agonist activity at human NPFF2 receptor expressed in CHO cells assessed as inhibition of forskolin-induced intracellular cAMP accumulation at >1 uM by liquid scintillation counting analysis; assay type: functional, cell-based; procedure, shortened: as §3
[19] = molecular target: T2, Neuropeptide FF receptor 2; test: Agonist activity at human NPFF2 receptor expressed in CHO cells assessed as inhibition of forskolin-induced intracellular cAMP accumulation by liquid scintillation counting analysis; assay type: functional, cell-based

N=C(N)NCC(=O)NCC1(CCc2ccccc2)CCN(Cc2ccccc2)CC1
Ki [1]: 151 nM | Ki [2]: 465 nM | Ratio Ki (Homo sapiens [3]): 3

COC(=O)c1ccc(CN2CCC(CNC(=O)CNC(=N)N)(Nc3ccccc3)CC2)cc1
Ki [1]: 340 nM | Ki [2]: 1510 nM | Ratio Ki (Homo sapiens [3]): 4.5

N=C(N)NCC(=O)NCC1(Nc2ccccc2)CCN(Cc2ccc(Br)cc2)CC1
Ki [1]: 112 nM | Ki [2]: 454 nM | Ratio Ki (Homo sapiens [3]): 4

CC(C)C[C@H](NC(=O)[C@H](Cc1ccccc1)NC(=O)[C@H](C)NC(=O)[C@H](CCC(N)=O)NC(=O)[C@@H](N)CO)C(=O)N[C@@H](Cc1ccccc1)C(=O)N[C@@H](CCC(N)=O)C(=O)N1CCC[C@H]1C(=O)N[C@@H](CCC(N)=O)C(=O)N[C@@H](CCCNC(=N)N)C(=O)N[C@@H](Cc1ccccc1)C(N)=O
Selectivity ratio (Homo sapiens [4]): 10.7

N=C(N)NCC(=O)NCC1(Nc2ccc(Cl)c(Cl)c2)CCN(Cc2ccccc2)CC1
Ki [1]: 191 nM | Ki [2]: 409 nM | Ratio Ki (Homo sapiens [3]): 2.1

N=C(N)NCC(=O)NCC1(Nc2ccccc2)CCNCC1
Ki [1]: 15100 nM | Ki [2]: 2760 nM

N=C(N)NCCC[C@H](N)C(=O)NCC1(Nc2ccccc2)CCN(CCc2ccccc2)CC1
Ki [5]: 2910 nM | Ki [6]: 1690 nM

N=C(N)NCCC[C@H](N)C(=O)NCC1(Nc2ccccc2)CCN(Cc2ccccc2)CC1
Ki [5]: 487 nM | Emax [7]: 36% | Emax [8]: 184% | Ki [6]: 1050 nM

N=C(N)NCC(=O)NCC1(Nc2ccccc2)CCN(CCc2ccccc2)CC1
Ki [1]: 1060 nM | Ki [2]: 330 nM | Ratio Ki (Homo sapiens [9]): 3.2

N=C(N)NCC(=O)NCC1(Nc2cccc3ccccc23)CCN(Cc2ccccc2)CC1
Ki [1]: 94 nM | Ki [2]: 309 nM | EC50 [10]: > 10 µM

H-AGEGLSSPFWSLAAPQRF-NH2
Selectivity ratio (Homo sapiens [4]): 10.1

N=C(N)NCC(=O)NCC1(Cc2ccc(Cl)c(Cl)c2)CCN(Cc2ccccc2)CC1
Ki [1]: 432 nM | Ki [2]: 82 nM | Ratio Ki (Homo sapiens [9]): 5.3

N=C(N)NCC(=O)NCC1(Cc2cccc3ccccc23)CCN(Cc2ccccc2)CC1
Ki [1]: 112 nM | Ki [2]: 30 nM | Activity [11]: Dose-dependent effect | EC50 [11]: 2.6 µM | Emax [11]: 56.2% | EC50 [12]: 645 nM | Emax [12]: 22%

N=C(N)NCC(=O)NCC1(Cc2ccc(-c3ccccc3)cc2)CCN(Cc2ccccc2)CC1
Ki [1]: 296 nM | Ki [2]: 910 nM | Ratio Ki (Homo sapiens [3]): 3

N=C(N)NCCC[C@H](N)C(=O)NCC1CCN(Cc2ccccc2)CC1
Ki [5]: > 5000 nM | Ki [6]: 7580 nM

N=C(N)NCC1(Nc2ccccc2)CCN(CCc2ccccc2)CC1
Ki [5]: 2960 nM | Ki [6]: 2770 nM

COc1cc(NC2(CNC(=O)CNC(=N)N)CCN(Cc3ccccc3)CC2)cc(OC)c1
Ki [1]: 114 nM | Ki [2]: 987 nM | EC50 [10]: > 10 µM

N=C(N)NCC(=O)NCC1(c2ccccc2)CCN(Cc2ccccc2)CC1
Ki [1]: 511 nM | Ki [2]: 3500 nM | Ratio Ki (Homo sapiens [3]): 6.9

N=C(N)NCC1(Nc2ccccc2)CCN(Cc2ccccc2)CC1
Ki [5]: 1880 nM | Ki [6]: 6620 nM

N=C(N)NCCC(=O)NCC1(Nc2ccccc2)CCN(Cc2ccccc2)CC1
Ki [1]: 441 nM | Ki [2]: 2910 nM | Ratio Ki (Homo sapiens [3]): 6

N=C(N)NCC(=O)NCC1(Nc2ccccc2)CCN(Cc2ccc3ccccc3c2)CC1
Ki [1]: 141 nM | Ki [2]: 504 nM | Ratio Ki (Homo sapiens [3]): 3.6

CN1CCC(CNC(=N)N)(Nc2ccccc2)CC1
Ki [5]: > 5000 nM | Ki [6]: > 5000 nM

N=C(N)NCCNC(=O)C1(Nc2ccccc2)CCN(Cc2ccccc2)CC1
Ki [1]: 81 nM | Ki [2]: 1430 nM | Activity [11]: Dose-dependent effect | EC50 [11]: 3.52 µM | Emax [11]: 68%

N=C(N)NCC(=O)NCC1(Nc2ccccc2)CCN(Cc2ccccc2)CC1
Ki [1]: 319 nM | Ki [2]: 405 nM | inhibition [13]: Active | Emax [14]: 20% | Activity [15]: Active | Activity [16]: inactive | Activity [17]: Active | EC50 [11]: 22 µM | Emax [11]: 83% | Activity [18]: inactive

N=C(N)NCCC[C@H](N)C(=O)NCC1(Nc2ccccc2)CCN(Cc2ccc3ccccc3c2)CC1
Ki [5]: 479 nM | Ratio Ki (Homo sapiens [9]): 1.6 | Ki [6]: 304 nM

N=C(N)NCC(=O)NCC1(Nc2ccccc2)CCN(Cc2cccc3ccccc23)CC1
Ki [1]: 538 nM | Ki [2]: 129 nM | Ratio Ki (Homo sapiens [9]): 4.2

COc1cccc(NC2(CNC(=O)CNC(=N)N)CCN(Cc3ccccc3)CC2)c1
Ki [1]: 201 nM | Ki [2]: 884 nM | Ratio Ki (Homo sapiens [3]): 4.4

CN1CCC(CNC(=O)[C@@H](N)CCCNC(=N)N)(Nc2ccccc2)CC1
Ki [5]: > 5000 nM | Ki [6]: > 5000 nM

H-SLNFEELKDWGPKNVIKMSTPAVNKMPHSFANLPLRF-NH2
Selectivity ratio (Homo sapiens [4]): 1.2

N=C(N)NCC(=O)NCC1(Nc2ccccc2)CCN(CC2CCCCC2)CC1
Ki [1]: 1640 nM | Ki [2]: 298 nM | Ratio Ki (Homo sapiens [9]): 5.5

N=C(N)NCC(=O)NCC1(Cc2ccc3ccccc3c2)CCN(Cc2ccccc2)CC1
Ki [1]: 316 nM | Ki [2]: 205 nM | Ratio Ki (Homo sapiens [9]): 1.5

N=C(N)NCC(=O)NCC1(Cc2ccccc2)CCN(Cc2ccccc2)CC1
Ki [1]: 417 nM | Ki [2]: 84 nM | EC50 [19]: > 1000 nM

CC(C)C[C@H](NC(=O)[C@H](N)Cc1ccc(O)cc1)C(=O)N(C)[C@@H](Cc1ccccc1)C(=O)N[C@@H](CCC(N)=O)C(=O)N1CCC[C@H]1C(=O)N[C@@H](CCC(N)=O)C(=O)N[C@@H](CCCNC(=N)N)C(=O)N[C@@H](Cc1ccccc1)C(N)=O (H-[dY]L[NMeF]QPQRF-NH2)
Ki ([5]; cho): 4 nM
